Measurements published in ChEMBL document CHEMBL1145272, “P2 pyridine N-oxide thrombin inhibitors: a novel peptidomimetic scaffold” (Bioorg Med Chem Lett, 2005).

Legend:
Prothrombin = Prothrombin (Homo sapiens, UniProt P00734); experiment: Binding affinity against thrombin in human plasma; assay type: cell-free
[1] = Half-life in dog plasma; assay type: ADME, organism-based, Canis lupus familiaris
Summary of the method: (§1)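 Dogs were given the compound orally at 0.65, 0.7 or 0.95 mpk, with the dose differing by compound. Plasma was sampled to obtain the maximum concentration (Cmax, μM) and the plasma half-life (t1/2, h).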

[2] = Maximal plasma concentration in dogs after 0.95 mg/kg oral dose; assay type: ADME, organism-based, Canis lupus familiaris; parameters: dose 0.95 mg/kg, route oral; conditions: dog; summary of the method: as §1
[3] = Maximal plasma concentration in dogs after 0.85 mg/kg oral dose; assay type: ADME, organism-based, Canis lupus familiaris; parameters: dose 0.85 mg/kg, route oral; conditions: dog
[4] = Maximal plasma concentration in dogs after 0.7 mg/kg oral dose; assay type: ADME, organism-based, Canis lupus familiaris; parameters: dose 0.7 mg/kg, route oral; conditions: dog; summary of the method: as §1
[5] = Maximal plasma concentration in dogs after 0.65 mg/kg oral dose; assay type: ADME, organism-based, Canis lupus familiaris; parameters: dose 0.65 mg/kg, route oral; conditions: dog; summary of the method: as §1

Row | SMILES | Ki (Prothrombin) | other results
1 | N#Cc1ccc(N)[n+]([O-])c1CC(=O)NCc1cc(Cl)ccc1-n1cnnn1 | 18 nM | 
2 | O=C(Cc1c(Cl)ccc(NCC(F)(F)c2ccccn2)[n+]1[O-])NCc1ccccc1-n1cncn1 | 2.6 nM | 
3 | C[C@H](NC(=O)Cc1c(Cl)ccc(NCC(F)(F)c2ccccn2)[n+]1[O-])c1cc(Cl)ccc1CN | 3.2 nM | half-life [1]: 4.5 h; Cmax [2]: 2600 nM
4 | C[C@H](N)c1ccc(Cl)cc1CNC(=O)Cc1c(Cl)ccc(NCC(F)(F)c2ccccn2)[n+]1[O-] | 20 nM | 
5 | NCc1ccc(Cl)cc1CNC(=O)Cc1c(Cl)ccc(N)[n+]1[O-] | 26 nM | 
6 | N#Cc1ccc(NCC(F)(F)c2ccccn2)[n+]([O-])c1CC(=O)NCc1ncccc1-n1cncn1 | 0.23 nM | 
7 | NCc1ccc(Cl)cc1C(CO)NC(=O)Cc1c(Cl)ccc(NCC(F)(F)c2ccccn2)[n+]1[O-] (centres undefined) | 0.48 nM | half-life [1]: 1.5 h; Cmax [3]: 340 nM
8 | NCc1ccc(Cl)cc1CNC(=O)Cc1cccc(NCC(F)(F)c2ccccn2)[n+]1[O-] | 0.04 nM | 
9 | Nc1ccc(Cl)c(CC(=O)NCc2cc(Cl)ccc2-n2cnnn2)[n+]1[O-] | 140 nM | 
10 | [O-][n+]1c(NCC(F)(F)c2ccccn2)ccc(Cl)c1CC(O)NCc1cccc(Cl)c1 (centres undefined) | 0.42 nM | 
11 | N#Cc1ccc(NCC(F)(F)c2ccccn2)[n+]([O-])c1CC(O)NCc1cccc(Cl)c1 (centres undefined) | 0.08 nM | 
12 | N#Cc1ccc(NCC(F)(F)c2ccccn2)[n+]([O-])c1CC(=O)NCc1cc(Cl)ccc1-n1cnnn1 | 0.002 nM | 
13 | O=C(Cc1c(Cl)ccc(NCC(F)(F)c2ccccn2)[n+]1[O-])NCc1cc(Cl)ccc1-n1cncn1 | 0.05 nM | 
14 | N#Cc1ccc(N)[n+]([O-])c1CC(=O)NCc1cc(Cl)ccc1CN | 10 nM | 
15 | N#Cc1ccc(NCC(F)(F)c2ccccn2)[n+]([O-])c1CC(=O)NCc1ccccc1 | 150 nM | 
16 | N#Cc1ccc(NCC(F)(F)c2ccccn2)[n+]([O-])c1CC(O)NCc1ccccc1CN (centres undefined) | < 0.01 nM | 
17 | O=C(Cc1cccc(NCC(F)(F)c2ccccn2)[n+]1[O-])NCc1cc(Cl)ccc1-n1cncn1 | 1.5 nM | 
18 | NCc1ccc(Cl)cc1CNC(=O)Cc1c(Cl)ccc(NCC(F)(F)c2ccccn2)[n+]1[O-] | < 0.01 nM | 
19 | C[C@@H](N)c1ccc(Cl)cc1CNC(=O)Cc1c(Cl)ccc(NCC(F)(F)c2ccccn2)[n+]1[O-] | 0.45 nM | half-life [1]: 2 h; Cmax [4]: 100 nM
20 | C[C@@H](NC(=O)Cc1c(Cl)ccc(NCC(F)(F)c2ccccn2)[n+]1[O-])c1cc(Cl)ccc1CN | 260 nM | 
21 | O=C(Cc1c(Cl)ccc(NCC(F)(F)c2ccccn2)[n+]1[O-])NCc1ncccc1F | 6 nM | 
22 | O=C(Cc1c(Cl)ccc(NCC(F)(F)c2ccccn2)[n+]1[O-])NCc1ncccc1-n1cncn1 | 2.5 nM | 
23 | N#Cc1ccc(NCC(F)(F)c2ccccn2)[n+]([O-])c1CC(=O)NCc1ncccc1F | 1.5 nM | 
24 | O=C(Cc1cccc(NCC(F)(F)c2ccccn2)[n+]1[O-])NCc1cc(Cl)ccc1-n1cnnn1 | 0.14 nM | 
25 | NCc1ccccc1CNC(=O)Cc1c(Cl)ccc(NCC(F)(F)c2ccccn2)[n+]1[O-] | 0.4 nM | Cmax [5]: 820 nM; half-life [1]: 1.5 h
26 | N#Cc1ccc(NCC(F)(F)c2ccccn2)[n+]([O-])c1CC(=O)NCc1cc(Cl)ccc1CN | 0.001 nM | 
